Rce1 inh – yeast Rce1p protease inhibitors, primary screen, biochemical, fluorescence, cell-free homogeneous | CAAX prenyl protease 2 (Saccharomyces cerevisiae (strain ATCC 204508 / S288c)), Q03530 | yeast membranes, quenched prenylated peptide cleavage fluorescence | calls only | 0.27% of 290,000 active;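 active means fall in fluorescence gain of 50% or more versus controls, with final raw signal at or below 3038400; inconclusive means same 50% fall but final raw signal above 3038400; inactive means fall in fluorescence gain under 50%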;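 further: plate controls were neutral control wells for no effect and wells lacking membranes for full effect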
T cell modulator – modulators of CD8 T cell-vesicle binding, primary screen, mouse 2C CD8+ T cells, flow cytometry; AID 2052, 2009; 2C CD8+ T cell-vesicle binding; stronger effect = lower value; response (vesicle binding), % at 7 µM; 0.068% of 330,000 active;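 active means response, share of CD8 T cells binding vesicles, and their 90th percentile fluorescence all below set limits, cut at about 80% in these data, passing the limit was not always enough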;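 further: values below 100% mean blocked vesicle binding to the CD8+ T cells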
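Benchmarks: naked versus QL9-loaded vesicles / Assay system: purified 2C TCR transgenic mouse naive CD8+ T cells / Technique: high-throughput flow cytometry with anti-B7-1 and anti-CD8 staining / Timing: Cell–vesicle co-incubation 1.5 h at 37 °C, staining 20 min on ice / Read-out: percent CD8+ FL2 mean versus row control / Probe or stimulus: QL9-loaded Drosophila micro-vesicles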
MEKK2 WT-MEK5 – modulators of MEK5 binding to wildtype MEKK2, primary screen, biochemical, multiplex bead flow cytometry, Alexa488-MEK5; Mitogen-activated protein kinase kinase kinase 2 (Homo sapiens), Q9Y2U5; Alexa488-MEK5 binding to MEKK2 WT; actives lie on both sides; binding response (% of control), % at 10 µM; 1.1% of 290,000 active; AID 1531, 2009; in the data active means binding response below about 67% or above about 130%; inconclusive means no clear call, values can overlap the other calls; inactive means in between
MEKK3 PB1 HTS – modulators of MEKK3-MEK5 PB1 binding, primary screen, biochemical, wildtype MEKK3, multiplex bead flow cytometry, Alexa488-MEK5; Mitogen-activated protein kinase kinase kinase 3 (Homo sapiens), Q99759; bead-based flow cytometry, Alexa488-MEK5 binding to MEKK3; actives lie on both sides; 0 = blocked by unlabeled MEK5, 100 = vehicle; binding response (% of control), % at 10 µM; 1.4% of 290,000 active; AID 1529, 2009;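 active means binding response more than 3 SD above or below the average of its plate-row segment, actives on both sides; inconclusive means wells at one plate position flagged as instrument error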;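 further: Alexa488 bead fluorescence after subtracting the streptavidin-only scavenger bead signal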
MEKK2 mut-MEK5 – MEK5 binding signal on mutant MEKK2 PB1, primary screen, biochemical, multiplex bead flow cytometry, Alexa488-MEK5; Alexa488-MEK5 binding to MEKK2 mutant; percent response, % at 10 µM; 0.35% of 290,000 active; in the data active means percent response above about 24%, passing the limit was not always enough
UCH37 inh – inhibitors of human UCH37 deubiquitinase, primary screen, biochemical, Ub-AMC cleavage, fluorescence. Ubiquitin carboxyl-terminal hydrolase isozyme L5 (Homo sapiens), Q9Y5K5. purified proteasome/UCH37. inhibition, % (test concentration not listed). 0.33% of 330,000 active. AID 588478, 2011;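 active means mean inhibition over replicate wells above about 20%, limit read from the data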;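 further: 0% = compound-free wells with enzyme and 100% = wells lacking proteasome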
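Assay system: Proteasome-bound UCH37. Buffer or medium: pH 7.4 Tris-HCl (50 mM) with ovalbumin, ATP-MgCl2, DTT. Incubation: 30 min preincubation with enzyme, 25 min cleavage at room temperature. Measured by: fluorescence, ex 355 nm, em 460 nm. Read-out basis: percent inhibition. Control set: wells without proteasome as full block, compound-free enzyme plus substrate as uninhibited.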
* = called active by the depositor; i = inactive; ? = inconclusive; · = no result given; + = active, no number; [ ] = remark or other dose. A selection: hits, their analogues and other compounds. The true share with any hit is near 2.5%.

SMILES	Rce1 inh	T cell modulator	MEKK2 WT-MEK5	MEKK3 PB1 HTS	MEKK2 mut-MEK5	UCH37 inh
C/C(=N/NC(=O)c1cccc(N2CCCC2=O)c1)c1ccncc1	i	154	-5.0*	102	3	·
c1ccc(-c2cnc(SCCN3CCOCC3)n2CC2CCCO2)cc1 (stereo not drawn)	·	289	105	111	0	2
CC1=Nc2ccccc2/C1=C\c1nc(-c2ccccc2)oc1O	i	225	4.0*	95	6	5
CCCC1SC(=NN=Cc2ccc(OC)cc2)N(Cc2ccccc2)C1=O (stereo not drawn)	·	·	·	·	·	4
O=C(NN=Cc1cn(-c2ccccc2)nc1-c1ccccc1)c1ccco1	·	·	·	·	·	-3
Cc1onc(-c2ccccc2Cl)c1C(=O)Nc1ccc(S(=O)(=O)Nc2nccs2)cc1	i	365	97	100	-1	30*
CN=c1scc(C)n1N=Cc1ccc(O)c(O)c1O	·	·	·	·	·	15
CNc1ccccc1C(C)(C)c1cc(-c2cccc(Br)c2)no1	i	325	9.0*	99	0	0
CC(=O)c1c(C)nc(-c2ccccc2)nc1N	+	261	91	99	-8	5
O=C(Nc1ccc2c(c1)OCO2)C(=O)c1c[nH]c2ccccc12	i	288	100	99	1	8
Cc1ccc(C(=O)c2c(C)oc3c2C(=O)C(=O)c2ccccc2-3)cc1	i	182	96	101	1	42*
C=CCn1c(SCc2ccc(C#N)cc2)nnc1-c1ccc(C)cc1	+	570	114	114	7	0
COC(=O)C(Cc1ccccc1)OS(N)(=O)=O (stereo not drawn)	+	398	108	104	2	1
CC(=NNC(=O)c1cccc(Cl)c1)c1cccc(NC(=O)C(C)C)c1	·	·	·	·	·	2
C=CC[C@@H](CC(=O)NCCO)C(=O)N[C@@H](COC(=O)[C@@H](CC=C)CC(=O)OC(C)(C)C)Cc1c[nH]c2ccccc12	·	291	·	·	·	23*
CCOc1ccc(C=NNC(=O)c2cc3c(OC)cccc3[nH]2)cc1	·	·	·	·	·	-124
COc1cccc(C=Nn2c(N)c(S(=O)(=O)c3cccs3)c3nc4ccccc4nc32)c1OC	·	·	·	·	·	-110
CCCCn1c(=O)[nH]c(=O)c2c1nc(-c1ccc(OC)c(Br)c1)n2CC(C)C	+	383	94	100	1	-7
CC(=NNc1ccccc1Cl)c1ccc(-n2ccnc2)cc1	·	·	·	·	·	4
CCC(C)(C(=O)NC1CCCC1)N(Cc1cccs1)C(=O)Cc1cccs1 (stereo not drawn)	i	35*	105	100	2	4
COc1ccc(C)cc1Nc1n[n+](C)c(-c2ccc(O)cc2O)s1	i	815	101	105	-6	23*
CCc1[nH]nc2c1C(Cc1ccccc1)C(C#N)=C(N)O2 (stereo not drawn)	i	452	98	99	2	3
CCN(CC)CCn1c(SCC(=O)Nc2ccc(F)cc2)nc2c(sc3ccccc32)c1=O	i	556	128	103	14	-62
CN1CC(C(=O)O)Cc2c1ccc1ccccc21 (stereo not drawn)	+	107	103	105	1	·
O=C(CCc1ccccc1O)NN=Cc1ccc(Sc2cccc3cccnc23)o1	·	·	·	·	·	-4
O=C(CCN1CCOCC1)N1CCc2c([nH]c3ccccc23)C1c1cccc(Cl)c1 (stereo not drawn)	i	184	104	101	3	23*
CCN(CC)c1ccc(-c2sc(Nc3ccccc3)n[n+]2-c2ccc(F)cc2)cc1	i	i	33*	103	76*	2
O=C(C=NO)NCCCn1ccnc1	·	·	·	·	·	0

Bioassay records deposited in PubChem BioAssay by several laboratories.
